ChEMBL document CHEMBL4619801, “Discovery of Phthalazinone Derivatives as Novel Hepatitis B Virus Capsid Inhibitors” (J Med Chem, 2020)
The source made the active and inactive calls. No cut-off for these calls is given here.

Legend:
[1] = Cytotoxicity in human HepG2.2.15 cells assessed as reduction in cell viability incubated for 8 days by MTT assay; type: cell-based, HepG2 2.2.15
How it was run: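 This was run in the same 8-day HepG2.2.15 cultures. After the medium was removed, MTT was added (final 2.5 mg/mL) for 1 h at 37 °C. Cells were lysed in 10% SDS/50% DMF, pH 7.2, and OD was read at 570 nm to give % cell death. CC50 was averaged with SD from at least two independent determinations.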

[2] = tested on: Hepatitis B virus; experiment: Antiviral activity against HBV infected in human HepG2.2.15 cells assessed as reduction in cytoplasmic HBV-DNA replication incubated for 8 days by real-time PCR analysis; type: functional, organism-based
[3] = tested on: Hepatitis B virus; experiment: Antiviral activity against HBV infected in human HepG2.2.15 cells assessed as increase in faster-migrating capsids levels at 0.13 to 1 uM by agarose gel electrophoresis method; type: functional, organism-based; details: HepG2 2.2.15
How it was run: (§1)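 HepG2.2.15 cells treated at indicated concentrations for 8 days. Intracellular capsids resolved on 1.8% native agarose gel; capsid mobility compared with untreated cells, and capsid-associated HBV DNA detected in situ.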

[4] = tested on: Hepatitis B virus; experiment: Antiviral activity against HBV in AAV8-HBV-transduced Balb/c mouse assessed as reduction in HBV DNA level in plasma at 150 mg/kg, po BID for 4 weeks relative to control; type: functional
How it was run: (§2)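 Male Balb/c mice (6−8 weeks, SPF) given one iv tail-vein injection of recombinant AAV carrying HBV 1.1 genome (10¹¹ viral genome equivalents); after 5 weeks, stably viremic mice dosed orally for 4 weeks. […] Weekly blood sampling; plasma HBV DNA by real-time PCR; Dunnett's test versus vehicle.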

[5] = tested on: mouse (Mus musculus); experiment: AUC (0 to infinity) in mouse at 20 mg/kg, po dosed as single administration; details: in vivo
[6] = tested on: Hepatitis B virus; experiment: Antiviral activity against HBV infected in human HepG2.2.15 cells assessed as reduction in capsid associated DNAs at 0.13 to 1 uM by agarose gel electrophoresis method; type: functional, organism-based; details: HepG2 2.2.15; how it was run: as §1
[7] = tested on: mouse (Mus musculus); experiment: Observed volume of distribution at steady state in mouse at 2 mg/kg, iv dosed as single administration; details: in vivo, read-out: Vdss
[8] = tested on: Hepatitis B virus; experiment: Antiviral activity against HBV infected in human HepG2.2.15 cells assessed as reduction in relaxed circular form of viral DNA at 0.06 to 1 uM incubated for 8 days by Southern blotting analysis; type: functional, organism-based; details: HepG2 2.2.15
How it was run: (§3)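 HepG2.2.15 cells grown in 12-well plates were treated at the indicated concentrations for 8 days. HBV DNA was extracted from intracellular capsids and detected by Southern blot hybridization with a DIG-labeled HBV genomic fragment probe. Relaxed circular (rc) and single-stranded (ss) replication intermediates were read from the blot.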

[9] = tested on: mouse (Mus musculus); experiment: AUC (0 to infinity) in mouse at 2 mg/kg, iv dosed as single administration; details: in vivo
[10] = tested on: mouse (Mus musculus); experiment: Observed clearance in mouse at 2 mg/kg, iv dosed as single administration; details: in vivo
[11] = tested on: Hepatitis B virus; experiment: Antiviral activity against HBV in AAV8-HBV-transduced Balb/c mouse assessed as reduction in HBV DNA level in plasma at 50 to 150 mg/kg, po BID for 4 weeks; type: functional, organism-based; how it was run: as §2
[12] = Drug level in CD1 mouse liver at 20 mg/kg, po dosed as single administration measured after 8 hrs; type: ADME, organism-based; details: read-out: Drug uptake
How it was run: (§4)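 ICR (CD-1) mice were dosed orally at 20 mg/kg. At set times (1, 3, 8 and 24 h), blood was taken from the heart and portal vein under isoflurane anesthesia and spun to plasma. Livers were removed after portal vein perfusion, rinsed in saline, weighed and homogenized in saline (5 mL/g). Samples were analysed by UPLC–MS/MS in positive electrospray mode.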

[13] = tested on: mouse (Mus musculus); experiment: Half life in mouse at 2 mg/kg, iv dosed as single administration; details: in vivo
[14] = tested on: Hepatitis B virus; experiment: Antiviral activity against HBV infected in human HepG2.2.15 cells assessed as reduction in single-stranded form of viral DNA at 0.06 to 1 uM incubated for 8 days by Southern blotting analysis; type: functional, organism-based; details: HepG2 2.2.15; how it was run: as §3
[15] = tested on: Hepatitis B virus; experiment: Antiviral activity against HBV in AAV8-HBV-transduced Balb/c mouse assessed as reduction in HBV DNA level in plasma at 100 mg/kg, po BID for 4 weeks relative to control; type: functional, organism-based; how it was run: as §2
[16] = Ratio of drug level in liver to plasma of CD1 mouse at 20 mg/kg, po dosed as single administration measured after 8 hrs; type: ADME, organism-based; how it was run: as §4
[17] = tested on: Hepatitis B virus; experiment: Antiviral activity against HBV infected in human HepG2.2.15 cells assessed as reduction in cytoplasmic HBV-DNA replication at cytotoxic CC50 level incubated for 8 days by real-time PCR analysis; type: functional, organism-based; details: HepG2 2.2.15
[18] = tested on: Hepatitis B virus; experiment: Antiviral activity against HBV infected in human HepG2.2.15 cells assessed as reduction in capsid associated DNAs at 1 uM by agarose gel electrophoresis method; type: functional, organism-based; details: HepG2 2.2.15; how it was run: as §1
[19] = Drug level in CD1 mouse liver at 20 mg/kg, po dosed as single administration measured after 1 to 8 hrs; type: ADME, organism-based; details: in vivo; how it was run: as §4
[20] = Drug level in CD1 mouse liver at 20 mg/kg, po dosed as single administration measured after 24 hrs; type: ADME, organism-based; details: in vivo; how it was run: as §4
[21] = tested on: Hepatitis B virus; experiment: Antiviral activity against HBV infected in human HepG2.2.15 cells assessed as reduction in capsid associated DNAs at 5 uM by agarose gel electrophoresis method; type: functional, organism-based; details: HepG2 2.2.15; how it was run: as §1
[22] = tested on: mouse (Mus musculus); experiment: Tmax in mouse at 2 mg/kg, iv dosed as single administration; details: in vivo
[23] = tested on: Hepatitis B virus; experiment: Antiviral activity against HBV infected in human HepG2.2.15 cells assessed as reduction in capsid formation; type: functional, organism-based; details: HepG2 2.2.15
[24] = tested on: Hepatitis B virus; experiment: Antiviral activity against HBV infected in human HepG2.2.15 cells assessed as reduction in capsid associated DNAs at 0.1 uM by agarose gel electrophoresis method; type: functional, organism-based; details: HepG2 2.2.15; how it was run: as §1

| SMILES | IC50 ([2]; HepG2 2.2.15, 192 h) | IC90 ([2]; HepG2 2.2.15, 192 h) | CC50 at 192 h [1] | further results |
| --- | --- | --- | --- | --- |
| N#Cc1ccc(Cn2nc(-c3cc(Cl)c(NCC(O)CO)nc3F)c3ccccc3c2=O)cc1 (configuration not stated) | 0.014 µM | 0.39 µM | > 100 µM | Activity [3]: Active; log(activity) [4]: 2.67; AUC(0-inf) [5]: 49800 ng·h/mL; Activity [6]: Dose-dependent effect; Vd [7]: 0.766 L/kg; Activity [8]: Dose-dependent effect; AUC(0-inf) [9]: 8250 ng·h/mL; clearance [10]: 4.1 mL/min/kg; Activity [11]: Dose-dependent effect; concentration at 8 h [12]: 5950 ng/g; half-life [13]: 2.52 h; Activity [14]: Dose-dependent effect; Activity [15]: Active; Kp at 8 h [16]: 4 |
| CNc1ccc(-c2nn(Cc3ccc(C#N)cc3)c(=O)c3ccccc23)c(F)n1 | 0.54 µM | > 10 µM | > 100 µM | – |
| O=c1c(CO)cc(-c2ccc(F)nc2F)nn1Cc1ccc(Cl)cc1 | 0.17 µM | – | > 100 µM | – |
| CN(C)CCNc1nc(F)c(-c2nn(Cc3ccc(C#N)cc3)c(=O)c3ccccc23)cc1Cl | 0.26 µM | 0.87 µM | 9.76 µM | – |
| CC(=O)Nc1ccc(-c2nn(Cc3ccc(C#N)cc3)c(=O)c3ccccc23)c(F)n1 | – | – | > 100 µM | Activity [17]: inactive; IC90 ([2]; HepG2 2.2.15): inactive |
| COC(=O)c1cc(-c2ccc(F)nc2F)nn(Cc2ccc(Cl)cc2)c1=O | – | – | > 100 µM | Activity [17]: inactive |
| COc1cc(-c2ccc(F)nc2F)nn(Cc2ccc(Cl)cc2)c1=O | – | – | 92.2 µM | Activity [17]: inactive |
| O=C(O)c1cc(-c2ccc(F)nc2F)nn(Cc2ccc(Cl)cc2)c1=O | – | – | > 100 µM | Activity [17]: inactive |
| COC(=O)C1=C(C)NC(c2ncc(F)cc2F)=N[C@H]1c1ccc(F)cc1Cl | 0.042 µM | – | – | Activity [18]: Active |
| COc1ccccc1/C(Br)=C(/NC(=O)c1ccc([N+](=O)[O-])cc1)C(=O)N1CCCCC1 | 0.87 µM | – | > 20 µM | Activity [21]: Active |
| O=c1c2c(c(-c3ccc(F)nc3F)nn1Cc1ccc(Cl)cc1)CCCC2 | 1.45 µM | – | 31 µM | – |
| COC(=O)CCNc1nc(F)c(-c2nn(Cc3ccc(C#N)cc3)c(=O)c3ccccc23)cc1Cl | 0.21 µM | 1.14 µM | > 100 µM | – |
| N#Cc1ccc(Cn2nc(-c3cc(Cl)c(NC[C@H](O)CO)nc3F)c3ccccc3c2=O)cc1 | 0.022 µM | 1.01 µM | > 100 µM | – |
| Cc1nc(-c2ccc(F)nc2F)cn(Cc2ccc(Cl)cc2)c1=O | – | – | > 100 µM | Activity [17]: inactive |
| N#Cc1ccc(Cn2nc(-c3cc(Cl)c(NCCC(=O)O)nc3F)c3ccccc3c2=O)cc1 | 0.26 µM | 4.02 µM | > 100 µM | – |
| O=c1c2ccccc2c(-c2ccc(F)nc2F)nn1Cc1ccc(Cl)cc1 | 0.3 µM | – | 36.7 µM | – |
| Cc1c(-c2ccc(F)nc2F)nn(Cc2ccc(Cl)cc2)c(=O)c1C | 1.22 µM | – | 52.9 µM | – |
| C=C1[C@H](CO)[C@@H](O)C[C@@H]1n1cnc2c(=O)[nH]c(N)nc21 | – | – | – | Activity [23]: inactive; Activity [24]: Active |

Continued, in another order:

| IC50 ([2]; HepG2 2.2.15, 192 h) | IC90 ([2]; HepG2 2.2.15, 192 h) | SMILES | CC50 at 192 h [1] | further results |
| --- | --- | --- | --- | --- |
| 0.53 µM | > 10 µM | CN(C)c1ccc(-c2nn(Cc3ccc(C#N)cc3)c(=O)c3ccccc23)c(F)n1 | 79.2 µM | – |
| 35.1 µM | – | O=c1c(C2CC2)cc(-c2ccc(F)nc2F)nn1Cc1ccc(Cl)cc1 | 39.8 µM | – |
| 5.45 µM | – | Cc1cc(-c2ccc(F)nc2F)cn(Cc2ccc(Cl)cc2)c1=O | 90.8 µM | – |
| 0.12 µM | – | N#Cc1ccc(Cn2nc(-c3ccc(F)nc3F)c3ccccc3c2=O)cc1 | > 100 µM | Activity [8]: Dose-dependent effect; Drug uptake [19]: Active; Activity [14]: Dose-dependent effect; Drug uptake [20]: Not Active |
| 11.3 µM | – | CC(C)c1cc(-c2ccc(F)nc2F)nn(Cc2ccc(Cl)cc2)c1=O | 56.7 µM | – |
| 0.038 µM | 0.35 µM | COCCNc1nc(F)c(-c2nn(Cc3ccc(C#N)cc3)c(=O)c3ccccc23)cc1Cl | > 100 µM | AUC(0-inf) [5]: 850 ng·h/mL; Vd [7]: 3.09 L/kg; Activity [8]: Dose-dependent effect; AUC(0-inf) [9]: 3070 ng·h/mL; clearance [10]: 11.1 mL/min/kg; half-life [13]: 3.09 h; Activity [14]: Dose-dependent effect |
| 0.008 µM | 0.24 µM | N#Cc1ccc(Cn2nc(-c3cc(Cl)c(NC[C@@H](O)CO)nc3F)c3ccccc3c2=O)cc1 | > 100 µM | – |
| 0.43 µM | > 10 µM | COCCNc1ccc(-c2nn(Cc3ccc(C#N)cc3)c(=O)c3ccccc23)c(F)n1 | > 100 µM | – |
| 1.89 µM | – | Cn1cc(-c2ccc(F)nc2F)nc(Cc2ccc(Cl)cc2)c1=O | > 100 µM | – |
| 0.028 µM | 0.23 µM | N#Cc1ccc(Cn2nc(-c3cc(Cl)c(NCCO)nc3F)c3ccccc3c2=O)cc1 | 32.1 µM | AUC(0-inf) [5]: 171 ng·h/mL; Tmax [22]: 0.25 h; Vd [7]: 5.44 L/kg; AUC [9]: 735 ng·h/mL |
| 0.8 µM | > 10 µM | N#Cc1ccc(Cn2nc(-c3ccc(N)nc3F)c3ccccc3c2=O)cc1 | > 100 µM | – |
| 0.82 µM | > 10 µM | Cc1ccc(-c2nn(Cc3ccc(C#N)cc3)c(=O)c3ccccc23)c(F)n1 | > 100 µM | – |
| 2.11 µM | > 10 µM | CCOc1ccc(-c2nn(Cc3ccc(C#N)cc3)c(=O)c3ccccc23)c(F)n1 | > 100 µM | – |
